From ChEMBL document CHEMBL3751671, “Synthesis and biological activity of diisothiocyanate-derived mercapturic acids” (Bioorg Med Chem Lett, 2016)

What was measured:
[1] = system: LoVo; test: Antiproliferative activity against human LoVo cells assessed as reduction in cell viability after 72 hrs by SRB assay; format: functional, cell-based
Outline: (§1)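 Human colon adenocarcinoma LoVo cells and their doxorubicin-resistant subline LoVo/DX. Growth was read by sulforhodamine B (SRB) staining. IC50 values are means ± SD from at least three experiments, each in triplicate.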

[2] = Antiproliferative activity against human LoVo/DX cells assessed as reduction in cell viability after 72 hrs by SRB assay; format: functional, cell-based; outline: as §1
[3] = biological target: Histone deacetylase; test: Inhibition of HDAC in human LoVo/DX cells using Boc-Lys(Ac)-AMC as substrate assessed as release of AMC pre-incubated for 15 mins followed by substrate addition measured after 3 hrs by indirect spectrofluorometric assay; format: cell-based
Outline: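 Crude enzyme was LoVo/DX cell lysate. HDAC activity was read by an indirect spectrofluorometric assay, and IC50 was determined on the lysate.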

[4] = system: BALB/3T3; test: Cytotoxicity against mouse BALB/3T3 cells after 72 hrs by SRB assay; format: cell-based; settings: BALB/3T3, 72 h
[5] = Potency index, ratio of IC50 for doxorubicin to IC50 for test compound against human LoVo/DX cells assessed as reduction in cell viability after 72 hrs by SRB assay; format: functional
[6] = Selectivity index, ratio of IC50 for mouse BALB/3T3 cells to IC50 for human LoVo/DX cells; format: functional
[7] = system: LoVo; test: Selectivity index, ratio of IC50 for mouse BALB/3T3 cells to IC50 for human LoVo cells; format: functional
[8] = system: LoVo; test: Selectivity index, ratio of IC50 for human LoVo/DX cells to IC50 for human LoVo cells; format: functional
[9] = system: Mus musculus; test: Toxicity in Balb/c mouse assessed as changes in body weight at 900 umol/kg; format: organism-based; settings: in vivo
Outline: (§2)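 Preliminary in vivo toxicity study in Balb/c mice given high doses (900 µmol/kg b.w.). Toxicity was judged from body weight changes, blood morphology and blood biochemical analysis.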

[10] = system: Mus musculus; test: Toxicity in Balb/c mouse assessed as changes in blood morphology at 900 umol/kg; format: organism-based; settings: in vivo; outline: as §2
[11] = system: Mus musculus; test: Toxicity in Balb/c mouse assessed as changes in blood biochemical parameters at 900 umol/kg; format: organism-based; settings: in vivo; outline: as §2
[12] = Homo sapiens, LoVo, 72 h, read-out: IC50

| Structure (SMILES) | IC50 [1, 12] [µM] | IC50 [2] [µM] | IC50 [3] [µM] | IC50 [4] [µM] | also measured |
| --- | --- | --- | --- | --- | --- |
| CC(=O)N[C@@H](CSC(=S)NCCCNC(=S)SC[C@H](NC(C)=O)C(=O)O)C(=O)O | 4.22 | 9.55 | 5960 | 8.65 | – |
| Cc1ccc(N=C=S)cc1N=C=S | 35.2 | 47.3 | – | – | – |
| S=C=NCCCCN=C=S | 1.88 | 2.35 | – | – | Ratio IC50 [5]: 3 |
| CC(=O)N[C@@H](CSC(=S)NCCc1ccccc1)C(=O)O | 12.7 | 7.7 | 3450 | 25.3 | – |
| CC(=O)N[C@@H](CSC(=S)Nc1cccc(NC(=S)SC[C@H](NC(C)=O)C(=O)O)c1)C(=O)O | > 25 | > 25 | 970 | > 100 | – |
| S=C=NCCCN=C=S | 1.84 | 2.44 | – | – | – |
| CC(=O)N[C@@H](CSC(=S)NCCCOCCOCCOCCCNC(=S)SC[C@H](NC(C)=O)C(=O)O)C(=O)O | 2.59 | 7.93 | 4260 | 7.15 | – |
| CC(=O)N[C@@H](CSC(=S)NCC1CCCC(CNC(=S)SC[C@H](NC(C)=O)C(=O)O)C1)C(=O)O (some centres not stated) | 11.7 | 12.8 | 2680 | 5.88 | Ratio IC50 [6]: 0.5 |
| CCCCN=C=S [BUTYL ISOTHIOCYANATE] | 296 | 265 | – | – | – |
| S=C=Nc1ccc(N=C=S)cc1 [BITOSCANATE] | 9.41 | 11.6 | – | – | – |
| CC(=O)N[C@@H](CSC(=S)Nc1ccc(NC(=S)SC[C@H](NC(C)=O)C(=O)O)cc1)C(=O)O | 23.5 | 19.4 | 290 | 79.5 | Ratio IC50 [7]: 3; Ratio IC50 [6]: 3 |
| CC(=O)N[C@@H](CSC(=S)N[C@H]1CC[C@H](NC(=S)SC[C@H](NC(C)=O)C(=O)O)CC1)C(=O)O | 5.21 | 3.45 | 3740 | 7.27 | – |
| CC(=O)N[C@@H](CSC(=S)NCc1ccccc1)C(=O)O | 11.7 | 16.8 | 3440 | 23.4 | – |
| COc1cccc2c1C(=O)c1c(O)c3c(c(O)c1C2=O)C[C@@](O)(C(=O)CO)C[C@@H]3O[C@H]1C[C@H](N)[C@H](O)[C@H](C)O1 [DOXORUBICIN] | – | 7.2 | – | 0.11 | Ratio IC50 [8]: 48 |
| S=C=Nc1cccc(N=C=S)c1 | 46.4 | 55.7 | – | – | – |
| S=C=NCc1ccccc1 [BENZYL ISOTHIOCYANATE] | 14.5 | 19.8 | – | – | – |
| S=C=NCCc1ccccc1 [PHENETHYLISOTHIOCYANATE] | – | 9.8 | – | – | – |
| CC(=O)N[C@@H](CSC(=S)NC1CCCCC1NC(=S)SC[C@H](NC(C)=O)C(=O)O)C(=O)O (some centres not stated) | – | 473 | 1660 | 75.2 | IC50 ([1]; lovo): Not Active |
| COc1ccc(CNC(=S)SC[C@H](NC(C)=O)C(=O)O)cc1 | 3.7 | 4.2 | 2940 | 6.9 | – |
| CCCCCN=C=S [1-ISOTHIOCYANATOPENTANE] | 88.3 | 75.2 | – | – | – |
| CC(=O)N[C@@H](CSC(=S)Nc1ccc(C)c(NC(=S)SC[C@H](NC(C)=O)C(=O)O)c1)C(=O)O | 20.5 | 22.4 | 450 | 54.7 | Ratio IC50 [7]: 3; Ratio IC50 [6]: 3 |
| CCCCNC(=S)SC[C@H](NC(C)=O)C(=O)O | 130 | 134 | 3460 | 206 | – |
| CCCN=C=S [PROPYL ISOTHIOCYANATE] | 181 | 177 | – | – | – |
| CC(=O)N[C@@H](CSC(=S)NCCCCNC(=S)SC[C@H](NC(C)=O)C(=O)O)C(=O)O | 2.02 | 4.84 | 2330 | 5.54 | Activity [9]: Non-toxic; Activity [10]: Non-toxic; Activity [11]: Non-toxic |
| COc1ccc(CN=C=S)cc1 | 3.7 | 3.9 | – | – | – |
| CCCNC(=S)SC[C@H](NC(C)=O)C(=O)O | 151 | 112 | – | 224 | – |
| CC(=O)N[C@@H](CSC(=S)NCCCC(C)CNC(=S)SC[C@H](NC(C)=O)C(=O)O)C(=O)O (some centres not stated) | 7.15 | 6.6 | 2190 | 7.99 | – |
| CC(=O)N[C@@H](CSC(=S)NCCOCCOCCNC(=S)SC[C@H](NC(C)=O)C(=O)O)C(=O)O | 4.62 | 14.2 | 4370 | 6.87 | Ratio IC50 [6]: 0.5 |
| CCCCCNC(=S)SC[C@H](NC(C)=O)C(=O)O | 36.6 | 42.8 | 3200 | 48.5 | – |
| CC(=O)N[C@@H](CS)C(=O)O [ACETYLCYSTEINE] | – | – | 3160 | – | – |
